Scp1 inh – blocks human Scp-1 phosphatase activity; Q9GZU7; Recombinant Scp1, phosphopeptide, malachite green phosphate absorbance; inhibition, % at 20 µM; 0.88% of 340,000 active;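 active = inhibition above about 50% at 20 µM, limit read from the data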;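 also: plate controls were DMSO wells with enzyme for no effect and wells lacking enzyme for full effect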
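System: truncated SCP-1 phosphatase (76-261aa); medium: Tris acetate buffer pH 5.5 with MgCl2 and Tween-20; incubation: 45 min room-temperature reaction, 5 min colour, 30 min stabiliser; compound: single 20 µM dose, 1% DMSO; reagent: Phosphorylated 17-residue peptide substrate; read-out: % inhibition at 20 µM; technique: colorimetric free-phosphate detection, absorbance 630 nm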
Rpn11 inh – blocks the human proteasome subunit Rpn11; O00487; human 26S proteasome, Ub4-pepOG fluorescence polarization; 20S core pre-blocked with epoxomicin; inhibition, % at 20 µM; 0.59% of 360,000 active; AID 588493;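 active = inhibition at 20 µM, scaled to each plate's controls, above about 33%, limit read from the data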
Target sequence (O00487 whole entry, looked up): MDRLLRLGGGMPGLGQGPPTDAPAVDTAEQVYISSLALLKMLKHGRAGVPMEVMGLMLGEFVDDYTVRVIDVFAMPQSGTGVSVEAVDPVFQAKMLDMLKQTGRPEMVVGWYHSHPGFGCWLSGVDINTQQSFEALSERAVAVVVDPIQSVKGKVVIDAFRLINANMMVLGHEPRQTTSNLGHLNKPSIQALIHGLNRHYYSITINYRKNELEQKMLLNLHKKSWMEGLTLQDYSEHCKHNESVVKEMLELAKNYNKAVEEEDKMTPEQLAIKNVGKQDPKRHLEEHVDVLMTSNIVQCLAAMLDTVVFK
DNMT1 inh – blocks human DNA methyltransferase DNMT1; P26358; DNMT1 molecular beacon, Hinp1I cleavage, fluorescence; inhibition (reported as % activation of signal), % at 10 µM; 0.83% of 360,000 active; in the data active = inhibition above about 50%
LMPTP block – LMPTP (human) inhibition | P24666 | recombinant LMPTP-A, OMFP fluorogenic substrate, fluorescence intensity | inhibition, % at 20 µM | 0.22% of 360,000 active;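 active = compounds that cut the enzyme signal by at least half of the control window in the single-dose screen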;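 also: plate controls were DMSO wells with enzyme plus substrate for no effect and substrate without enzyme for full effect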
Target sequence (P24666 whole entry, looked up): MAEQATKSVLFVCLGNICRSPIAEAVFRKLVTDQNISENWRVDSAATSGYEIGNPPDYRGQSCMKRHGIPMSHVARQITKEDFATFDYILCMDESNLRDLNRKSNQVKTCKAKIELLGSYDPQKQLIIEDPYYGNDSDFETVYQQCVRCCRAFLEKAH
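Test system: LMPTP-A, protein tyrosine phosphatase of low molecular weight; Input: 0.625 nM enzyme; Incubation: 50 min dark incubation at room temperature; Signal: endpoint fluorescence intensity from OMFP dephosphorylation; Read-out basis: % inhibition versus control wells.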
STEP block – blocks human striatal-enriched tyrosine phosphatase | recombinant STEP, OMFP fluorogenic substrate, fluorescence | P54829 | 0.25% of 360,000 active | inhibition, % at 20 µM | AID 588621;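 active = inhibition at 20 µM, scaled per plate between control wells, above about 37%, limit read from the data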;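 also: 0% = DMSO with enzyme and substrate and 100% = substrate only without enzyme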
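System: isolated STEP enzyme; schedule: 20 min enzyme reaction at room temperature, protected from light; medium: Bis-Tris buffer pH 6.0, 2.5 mM DTT, 0.005% Tween 20; signal: fluorescence, 480/540 nm; dosing: single compound dose of 20 µM, 1% DMSO final; also added: OMFP substrate, 25 µM final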
SUMO1-SIM PPI – SUMO1-SIM interaction modulation | P63165 | 0.33% of 360,000 active | SUMO1 binding to a labelled peptide, TR-FRET, 1 h | inhibition, % at 20 µM; in the data active = inhibition above about 37%
Target sequence (P63165 whole entry, looked up): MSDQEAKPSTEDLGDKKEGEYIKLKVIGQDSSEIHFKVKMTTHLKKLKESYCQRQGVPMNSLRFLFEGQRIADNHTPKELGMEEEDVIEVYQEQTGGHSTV
DNMT1 inh conf – DNMT1 inhibition confirmation, single concentration | inhibition, % at 10 µM | shares compounds with DNMT1 inh | 8% of 2,300 active | DNMT1 molecular beacon HinP1I cleavage, fluorescence;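 active = average inhibition of at least 30% in the single-concentration confirmation test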
Beacon interf – beacon fluorescence artifact counter-screen | activation (fluorescence interference), % at 10 µM | AID 602387 | 1% of 2,300 active | DNMT1 molecular beacon spectral interference counterscreen, fluorescence 485/520 | shares compounds with DNMT1 inh;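 active = activation of at least 30% at 10 µM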;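 also: DNMT1 catalytic domain with a HinP1I cleavage step and a FAM/dabcyl DNA beacon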
* marks the source's active call; other numbers are inactive results; / = no result shown. Most compounds without a hit are left out; they make up all but 2.3% or so of the library.

SMILES	Scp1 inh	Rpn11 inh	DNMT1 inh	LMPTP block	STEP block	SUMO1-SIM PPI	DNMT1 inh conf	Beacon interf
CCOC(=O)CSc1nsc(SCC(=O)OCC)c1C#N	-2	-2	76*	-1	-1	-4	-1	5
Cc1ccc(C(=O)N/N=C\c2ccc(-c3ccc(Cl)cc3)o2)cn1	-16	15	0	1	7	-20	/	/
CCOC(=O)c1c(NC(=O)N/N=C/c2ccccc2OCC)sc(C(C)=O)c1C	-3	22	56*	2	1	1	4	2
O=C(Nc1ccccc1F)c1ccc(Br)o1	1	0	69*	0	-2	4	1	-2
O=[N+]([O-])c1ccc(/C=N/NS(=O)(=O)c2ccc(Cl)cc2)o1	9	-11	2	-1	-4	-11	/	/
N#CC(C(=O)Nc1ccc(Cl)c(Cl)c1)=C1Nc2ccccc2N1	1	-1	65*	0	-2	4	1	2
COc1cc(NC(=O)c2ccc(Cl)cc2Cl)ccc1-c1cc2ccccc2oc1=O	-4	-3	66*	4	-1	2	-1	-2
COc1cc(CNC2CCCCCCC2)c(Br)cc1OCCO	-5	-1	0	-1	0	3	/	/
O=C(Cn1nnc(-c2ccccc2)n1)NCC(=O)Nc1ccc(F)c(F)c1F	-4	3	-2	0	10	12	/	/
COc1ccc(NC(=O)/C=C/c2ccccc2)c([N+](=O)[O-])c1	-10	-1	3	0	2	-10	/	/
Cc1[nH]n(C)c(=O)c1[N+](=O)[O-]	2	-4	56*	-1	-2	1	2	3
Cc1cc(C)n(-c2nc(Nc3ccccc3)nc(-n3nc(C)cc3C)n2)n1	10	2	64*	1	2	3	1	0
O=C(COc1ccccc1)NCc1ccco1	-4	-1	3	-2	2	0	/	/
CCOC(=O)N1CCN(Cc2nc(CC3CC3)no2)CC1	-5	-3	82*	-1	-1	3	3	3
O=C(CSc1ncnc2c1oc1ccccc12)Nc1nc2ccccc2s1	-9	-10	23	0	1	-5	/	/
O=C(C[C@@H]1C/C=C\C[C@@H](Cc2ccc(F)cc2)C(=O)OC[C@@H](Cc2ccccc2)NC1=O)N[C@H](CO)Cc1ccccc1	-2	2	68*	2	-1	2	3	0
Cc1ccc(-n2nc3c4c(cccc4c2=O)-c2ccccc2-3)cc1	-5	7	52*	4	2	-6	2	0
NC(=O)C1CCN(C(=O)C2CCN(S(=O)(=O)c3ccccc3)CC2)CC1	-7	7	81*	-3	0	1	5	1
CCOC(=O)Cn1c(=NC(=O)CSC(C)=O)sc2ccccc21	-7	0	-1	0	5	3	/	/
CC1(C(=O)Nc2ccccc2F)CCN1C(=O)Cc1ccc(-c2ccccc2)cc1 (stereo unspecified)	/	2	6	4	-1	-2	/	/
O=C(O)Cn1nc2c3c(cccc3c1=O)-c1ccccc1-2	0	-3	2	-2	1	-14	/	/
COc1ccc(OC)c2sc(NC(=O)c3ccc(Br)s3)nc12	-9	0	57*	21	4	13	2	-3
Cc1nc2ccc(NC(=O)c3cc(S(=O)(=O)N(C)c4ccccc4)ccc3Cl)cc2s1	-2	35	17	1	1	0	/	/
Cc1cc2cc(CNC(=O)Nc3ccc(Cl)c(Cl)c3)ccc2n1C	-8	-5	58*	5	3	-24	7	5
COc1ccc(OCc2cn(CC(=O)c3ccc(O)cc3)nn2)cc1	-2	0	57*	0	6	8	4	-2
SMILES	Scp1 inh	Rpn11 inh	DNMT1 inh	LMPTP block	STEP block	SUMO1-SIM PPI	DNMT1 inh conf	Beacon interf
Cc1nn(-c2cccc(Cl)c2)c2nc(-c3ccco3)cc(C(=O)O)c12	14	16	71*	0	-1	40*	3	2
Cc1ccc(OCC(=O)Nc2ccc(-c3nc4ncccc4o3)cc2)c(C)c1	5	3	55*	12	-2	4	4	4
CN(C)C(CNC(=O)C1CC(=O)N(c2cccc(C(F)(F)F)c2)C1)c1ccccc1 (stereo unspecified)	/	3	91*	-3	-1	-1	2	4
Nc1ncncc1-c1ccc2ccccc2c1	-11	-1	-2	1	-1	-9	/	/
Clc1ccc(-c2cc3nc(NCc4cccc(Cl)c4)ccn3n2)cc1	/	12	79*	4	3	7	6	9
COc1ccc(C2=CN(Cc3ccccc3)CCC2=O)cc1	1	-2	0	1	0	2	/	/
COc1ccc(NC(=O)c2cc3c([nH]c4ccccc43)c(C)n2)cc1	-1	-4	-3	-1	0	5	/	/
CC(C)(C)C(=O)COC(=O)c1cc(-c2cccnc2)nc2ccccc12	-3	-1	3	0	-2	-16	/	/
Cc1cc(=O)oc2c(C)c(OC(C)C(=O)NC(Cc3c[nH]c4ccc(O)cc34)C(=O)O)ccc12 (stereo unspecified)	15	-4	85*	0	0	10	3	1
O=C(c1cc2cc(Cl)ccc2oc1=O)N1CCN(c2ccccn2)CC1	0	1	89*	1	1	-6	-2	2
Cc1cc(C)c(NS(=O)(=O)c2ccc3c(c2)oc(=O)n3C)c(C)c1	/	1	6	-1	2	1	/	/
N#CC1=C(N)Oc2cc(O)c(C=Nc3ccccc3)cc2C1c1ccccc1 (stereo unspecified)	-10	2	-3	0	-6	-2	/	/
Cc1cc(C(F)(F)F)c(C#N)c(SCC(=O)Nc2nc3ccccc3s2)n1	-7	/	83*	-1	-4	-1	23	11

Assay outcomes as filed in PubChem.
